# Screening results: PubChem, Johns Hopkins Ion Channel Center
# KCNQ1 act: human KCNQ1 channel potentiation or activation; 310,000 tested, 0.35% active; P51787; CHO-K1 KCNQ1, thallium flux FluxOR fluorescence; stronger effect = higher value; B-score at 10 µM;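 active means fluorescence ratio B-score, a plate-corrected score, at least three library SD, with initial intensity B-score within 5 SD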
#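 assay system = CHO-K1 cells stably expressing KCNQ1 | medium = assay buffer, equal DMSO in all wells | timing = 37 °C overnight plating, 90-min dark dye load, 20-min compound pretreatment | measured by = kinetic FluxOR thallium fluorescence, 10-s 1-Hz baseline, 110-s post-stimulus read | measure = fluorescence change relative to baseline, converted to B score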
# KCNK9 block: human KCNK9 channel inhibition; HEK293 KCNK9, FluxOR thallium flux fluorescence; stronger effect = lower value; B-score at 10 µM; 310,000 tested, 1.2% active; Q9NPC2;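 active means ratio B-score over 3 SD below the library mean, with starting fluorescence within 5 SD of its mean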;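 further: negative B-score means less thallium flux so channel inhibition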
# Kir21 inh: Kir2.1 (mouse) channel inhibition. P35561. HEK293-Kir2.1, FluxOR thallium flux fluorescence; stronger effect = lower value. B-score at 10 µM. 310,000 tested, 0.85% active;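 active means fluorescence ratio B-score at or below minus 3 SD of library scores, with starting-brightness B-score within 2 SD, cut at about -4.2 in these data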;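 further: channel flux triggered by added potassium and thallium sulfate stimulus; B-score of peak minus minimum fluorescence over baseline after thallium stimulus; more negative B-score means stronger Kir2.1 block with less thallium influx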
# KCNQ1 block: blocks the human KCNQ1 potassium channel | P51787 | CHO-K1 KCNQ1, FluxOR thallium flux fluorescence; stronger effect = higher value | B-score at 10 µM | 310,000 tested, 1.3% active | AID 2642;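 active means compounds whose thallium flux B-score, printed positive for inhibition, exceeds three library SD while starting fluorescence stays within three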;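 further: channel opened by potassium depolarization with thallium stimulus after 20 min compound exposure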
# KCNK3 inh: human KCNK3 channel inhibition, primary screen. O14649. CHO-KCNK3 thallium flux, FluxOR fluorescence; stronger effect = lower value. B-score at 10 µM. 340,000 tested, 0.84% active;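 active means B-score under library mean minus 4 SD, starting fluorescence ratio at most library mean plus 5 SD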;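 further: more negative B-score means stronger inhibition of thallium flux through KCNK3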
# Target sequence (O14649 whole entry, looked up): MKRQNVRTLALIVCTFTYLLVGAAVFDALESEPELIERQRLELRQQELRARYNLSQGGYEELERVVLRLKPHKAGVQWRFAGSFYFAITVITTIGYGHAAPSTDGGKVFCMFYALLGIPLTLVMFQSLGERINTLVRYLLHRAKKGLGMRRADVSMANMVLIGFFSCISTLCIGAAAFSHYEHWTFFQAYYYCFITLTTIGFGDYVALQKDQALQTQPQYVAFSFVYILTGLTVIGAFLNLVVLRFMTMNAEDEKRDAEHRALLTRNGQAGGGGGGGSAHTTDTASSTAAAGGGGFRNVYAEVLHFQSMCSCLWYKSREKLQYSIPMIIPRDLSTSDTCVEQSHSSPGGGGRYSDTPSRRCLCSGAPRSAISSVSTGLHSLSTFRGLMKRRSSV
# hERG rescue: shields human hERG channel from block by proarrhythmic agents; AID 1511; CHO-hERG, FluxOR thallium flux, dofetilide IC70 present; Q12809; 310,000 tested, 0.51% active; activation (rescue from dofetilide block), less the hit threshold, % at 10 µM;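 active means activation above the mean of controls blocked by dofetilide plus 5 SD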;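 further: thallium influx through hERG after potassium depolarization seen as dye fluorescence rise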
# KCNK3 inh conf: human KCNK3 channel inhibition, confirmation assay. CHO-KCNK3 thallium flux, FluxOR fluorescence; 0% buffer, 100% carvedilol maximal block. 2,400 tested, 99% active. shares compounds with KCNK3 inh. AID 651638. ratio percent of control, % at 10 µM;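 active means ratio percent of control, averaged over triplicates, above buffer control mean plus 5 SD, cut at about 64% in these data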;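 further: ratio is the fluorescence rise from min to max over baseline after thallium stimulus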
# KCNK3 uninduced: counter-screen for KCNK3 inhibitors: effect in non-induced cells; thallium flux ratio (lower = more inhibition) at 10 µM; shares compounds with KCNK3 inh; non-induced KCNK3 parental cells, FluxOR thallium flux; stronger effect = lower value; AID 651747; 2,400 tested, 40% active;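 active means thallium flux ratio, averaged over three wells, more than 5 SD below the buffer control mean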;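 further: host cells are CHO cells without KCNK3 induction; ratio is peak minus trough fluorescence over baseline then normalized to buffer controls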
# Active calls of the source: *; i = inactive; · = no result shown. A selection: hits, their analogues and other compounds. The true share with any hit is near 3.7%.
SMILES,KCNQ1 act,KCNK9 block,Kir21 inh,KCNQ1 block,KCNK3 inh,hERG rescue,KCNK3 inh conf,KCNK3 uninduced
COc1ccccc1CNC(=O)Cc1csc(NC(=O)Nc2ccccc2OC)n1,i,i,-0.33,i,-8.7*,-14,99*,i
Cc1cc([N+](=O)[O-])ccc1-c1ccc(/C=N/NC(=O)c2ccc(Br)o2)o1,i,i,-1.4,i,-9.4*,-1,105*,i
O=C1c2cccc3cccc(c23)C(=O)N1CCc1ccccc1,i,i,0.49,i,-9.6*,-3,118*,i
CN(CC(=O)Nc1cccc(S(=O)(=O)N2CCCC2)c1)CC(=O)Nc1ccc(Cl)c(C(F)(F)F)c1,i,i,0.02,i,-11*,-14,128*,0.14*
CC(=O)c1ccc(S(=O)(=O)N2CCCc3ccccc32)cc1,i,i,-3.1,i,i,-3,·,·
CCC(C)C(CO)NCCCn1cnc(C(=O)Nc2ccc(C)c(C)c2)n1 (stereo not given),·,·,·,·,i,·,·,·
CCN(Cc1ccncc1)C(=O)c1cc(Br)cc(Br)c1O,i,i,-0.21,i,i,-10,·,·
C/C(=N\NC(=O)C1(C)CC1(Br)Br)c1cccc(NC(=O)c2ccc(C)o2)c1 (stereo not given),i,i,-1.6,i,-9.6*,-14,108*,0.14*
COc1ccc(C(=O)C(C)OC(=O)c2nc3nccc(C)n3n2)cc1 (stereo not given),·,·,·,·,i,·,·,·
COc1ccc(CNC(=O)CN(Cc2ccccc2)S(=O)(=O)c2ccc(Cl)cc2)cc1,i,i,-0.85,i,i,-15,·,·
C=CCOC(=O)C1=C(C)NC(SCC(N)=O)=C(C#N)C1c1ccc(C)cc1 (stereo not given),i,i,-1.8,i,i,-4,·,·
CCCN1CCC(=O)N([C@H](CO)CC(C)C)CC1,i,i,-0.47,i,i,-6,·,·
O=C(Cc1cccs1)NNC(=S)NCc1ccc(Cl)cc1,i,-7.7*,-2.4,i,-11*,-6,77*,i
CCc1ccccc1N(C)S(=O)(=O)c1ccc(-c2cc(C)no2)s1,i,i,0.97,i,-9.9*,-6,113*,i
CC(=O)c1c(C)[nH]c(C(=O)NNC(=O)c2ccc(Br)cc2)c1C,·,·,·,·,i,·,·,·
Cc1cccc(C(CC(=O)NCc2ccco2)c2ccccc2)c1O (stereo not given),i,i,0.01,i,-9*,-18,110*,i
O=C1OC(c2cccs2)=N/C1=C\c1ccc(-c2ccccc2Cl)o1,i,-7.9*,-2.9,i,i,-21,141*,0.11*
CC1(C)Cc2cccc(C(=O)NC3CCN(Cc4ccccc4)CC3)c2O1,i,i,-1.3,i,-8.8*,-10,114*,i
Cc1ccc(NC(=O)c2cccs2)cc1NC(=O)c1ccco1,i,i,0.1,i,-8.8*,-6,105*,i
COCCCN(CC(=O)Nc1ccc(N2CCOCC2)cc1)S(=O)(=O)c1ccc(Cl)cc1,i,i,0.56,i,i,-7,·,·
COc1cc(OC)cc(C(=O)N[C@H](C(=O)Nc2nc(-c3ccc(F)c(F)c3)cs2)C(C)C)c1,i,i,1.8,i,-11*,-6,100*,i
CC(OC(=O)C1CCN(c2ccc(C(F)(F)F)cn2)CC1)C(=O)NC1CCCCC1C (stereo not given),·,·,·,·,i,·,·,·
Cc1sc2nc(SCc3nnc(-c4cccs4)o3)n(C3CCCC3)c(=O)c2c1C,i,i,-0.09,8*,-12*,-9,79*,i
O=c1sc2ccccc2n1COc1ccc(Cl)cc1,i,i,2.1,i,-9.1*,-4,124*,0.15*
